Data published in ChEMBL document CHEMBL1123267, “Synthesis and radioprotective activity of new cysteamine and cystamine derivatives” (J Med Chem, 1986).

How the values were obtained:
Mus musculus [1] = assay: Radioprotective effects in mice when administered i.p. at 50% LD50, 2 hr prior to whole body radiation.; assay type: functional
In short: (§1)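 Mice in groups of 20 were given the compound i.p., dissolved in distilled water. Whole-body irradiation was from a 60Co γ source at 0.65 Gy/min. First dose was the control LD100/30 days (9 Gy males, 9.5 Gy females) or that dose + 2 Gy, then a dose series. Irradiation LD50/30-day was found by the Karber method. DRF = treated LD50/30 ÷ solvent-control LD50/30.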

[2] = Lethal dose in mice (LD50); assay type: toxicity, organism-based; settings: mouse, in vivo
In short: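 Compounds were dissolved in distilled water and the dose range was set in a preliminary study. Five groups of 10 mice then received different doses within that range. LD50 was derived by Probit analysis.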

Mus musculus [3] = assay: Radioprotective effects in mice when administered i.p. at 50% LD50, 15 min prior to whole body radiation.; assay type: functional; in short: as §1
Mus musculus [4] = assay: Radioprotective effects in mice when administered i.p. at 12.5% LD50, 15 min prior to whole body radiation.; assay type: functional; in short: as §1
Mus musculus [5] = assay: Compound was tested for radioprotective activity when injected intraperitoneally with a dose equal to one-eighth of its LD50, 15 min before whole-body irradiation.; assay type: functional; in short: as §1

Structure (SMILES)	DRF (Mus musculus [1])	LD50 [2]	DRF (Mus musculus [3])	DRF (Mus musculus [4])	DRF (Mus musculus [5])
CC(=O)NCCSC(=O)CN.O=C(O)C(F)(F)F	1	1000 mg/kg	1.2	1	
Br.Br.C[C@H](N)C(=O)NCCSSCCNC(=O)[C@@H](C)N	1	800 mg/kg	1	1	
Br.CC(=O)SCCNC(=O)CN	1	1500 mg/kg	1.4	1	
CC(=O)SCCNC(=O)CN.O=C(O)C(F)(F)F	1	1500 mg/kg	1.4	1	
Br.Br.NCC(=O)NCCSSCCNC(=O)CN	1	1500 mg/kg	1.4	1	
Br.Br.NCCC(=O)NCCSSCCNC(=O)CCN	1	350 mg/kg	1	1	
Br.CC(=O)SCCNC(=O)[C@H](C)N	1.2	1500 mg/kg	1.4	1	
NCC(=O)NCCSC(=O)C(Cl)(Cl)Cl.O=C(O)C(F)(F)F	1	700 mg/kg	1.05		1
Br.CC(=O)SCCNC(=O)CCN	1	400 mg/kg	1	1	
CC(=O)SCCN.Cl	1.05	500 mg/kg	1.05	1	
Br.CC(=O)NCCSC(=O)CN	1	600 mg/kg	1.1	1	
Br.CCC(=O)SCCNC(=O)CN	1	1500 mg/kg	1.2	1	
Br.CC(C)(C)C(=O)SCCNC(=O)CN	1	1200 mg/kg	1.05	1	
NCC(=O)NCCSC(=O)CCl.O=C(O)C(F)(F)F	1	550 mg/kg	1	1	
Br.Br.NCCCC(=O)NCCSSCCNC(=O)CCCN	1	300 mg/kg	1	1	
NCC(=O)NCCSC(=O)C(Cl)Cl.O=C(O)C(F)(F)F	1	800 mg/kg	1.1	1	
Br.CC(=O)SCCNC(=O)CCCN		800 mg/kg	1.1	1	
NCC(=O)NCCSSCCNC(=O)CN.O=C(O)C(F)(F)F.O=C(O)C(F)(F)F	1.1	1500 mg/kg	1.55	1.2	
C[C@H](N)C(=O)NCCSSCCNC(=O)[C@@H](C)N.O=C(O)C(F)(F)F.O=C(O)C(F)(F)F	1.1	1200 mg/kg	1.4	1	
CC(=O)SCCNC(=O)[C@H](C)N.O=C(O)C(F)(F)F	1	1250 mg/kg	1.4	1	
NCCCNCCSP(=O)(O)O [AMIFOSTINE]	>1.3	950 mg/kg	2.7	1.5	
